Screening results (PubChem BioAssay)
Hits are enriched below; roughly 2.2% of the tested compounds scored in any of these assays.
ROMK mod: ROMK potassium channel modulators, primary screen, cell-based, thallium flux, MLSMR library; B-score at 10 µM; AID 1918, 2009; ATP-sensitive inward rectifier potassium channel 1 (Homo sapiens), P48048; Tet-inducible ROMK, thallium flux fluorescence; actives lie on both sides; 130,000 compounds, 2% hits;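 active means signal ratio slope over the read window, or its plate-corrected B-score, at least 3 SD from the plate mean, either direction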;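 further: B-score of the F/F0 ratio slope over 7 to 12 s after thallium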
Diaphorase act: compounds boosting diaphorase resazurin reduction – biochemical, uHTS, resorufin fluorescence, counter-screen for diaphorase-coupled primary assays, primary screen; Diaphorase/resazurin coupled assay, 16 min; hits give high values; 1 = vehicle wells, 0 = NADH-free wells; activation factor at 20 µM; 190,000 compounds, 0.005% hits; AID 1229, 2008;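 active means diaphorase activity raised at least twofold by the compound at 20 µM; inactive means activation factor below 2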
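Assay system: bacterial diaphorase enzyme (C. kluyveri) / Input: enzyme 0.07 U/mL final / Medium: 50 mM HEPES pH 7.4 with 4.542 mM MgCl2, 0.005% Tween 20 / Doses: single compound dose of 20 µM, 1% DMSO final / Incubation: 16 min enzyme reaction, ambient temperature / Signal: fluorescence, excitation 544 nm and emission 590 nm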
PMI activator: activators of human PMI, primary screen, biochemical, fluorescence intensity, near-Km mannose 6-phosphate. 190,000 compounds, 0.005% hits. Mannose-6-phosphate isomerase (Homo sapiens), P34949. purified human PMI, coupled resazurin fluorescence, 20 min; hits give high values; 1 = vehicle control, 0 substrate-free wells. activation factor at 20 µM;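 active means activation factor of 2 or more at 20 µM, relative to plate controls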
Target sequence (P34949 whole entry, looked up): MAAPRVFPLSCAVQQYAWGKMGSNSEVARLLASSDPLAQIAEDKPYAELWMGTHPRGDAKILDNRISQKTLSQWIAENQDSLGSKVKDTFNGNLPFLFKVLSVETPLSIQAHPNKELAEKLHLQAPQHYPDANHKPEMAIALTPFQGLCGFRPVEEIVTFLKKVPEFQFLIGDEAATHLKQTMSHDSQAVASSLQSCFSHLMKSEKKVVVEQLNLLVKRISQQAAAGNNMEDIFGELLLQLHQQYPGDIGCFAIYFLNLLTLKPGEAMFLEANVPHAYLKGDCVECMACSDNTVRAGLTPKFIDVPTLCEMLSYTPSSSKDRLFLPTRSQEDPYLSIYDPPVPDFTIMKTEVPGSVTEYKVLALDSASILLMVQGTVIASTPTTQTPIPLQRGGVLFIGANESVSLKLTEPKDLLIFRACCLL
Diaphorase inh: diaphorase inhibitors and chemical oxidizers, primary screen, counter-screen for diaphorase-coupled primary assays, biochemical, uHTS, resorufin fluorescence; diaphorase resazurin-to-resorufin fluorescence, NADH, 16 min; bacterial (C. kluyveri) enzyme, not human; 190,000 compounds, 0.69% hits; inhibition, % at 20 µM;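 active means primary screen inhibition at 20 µM above a set limit, cut at about 50% in these data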
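Benchmarks: positive control wells lacking NADH, neutral wells with DMSO only. System: bacterial diaphorase enzyme (C. kluyveri). Input: 0.14 U/mL diaphorase, enzyme working solution. Detection: resorufin fluorescence, excitation 544 nm, emission 590 nm. Times: 16-min room-temperature incubation before reading.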
G6PDH CS: L. mesenteroides G6PDH inhibitors, counter-screen for G6PDH-coupled screening assays, biochemical, Leuconostoc mesenteroides enzyme; inhibition, % at 5 µM; glucose-6-phosphate dehydrogenase [Leuconostoc mesenteroides]; Purified L. mesenteroides G6PDH, diaphorase/resazurin coupled fluorescence, 45 min; 200,000 compounds, 0.12% hits; in the data active means inhibition above about 50%
PMI act hi M6P: human PMI activators, high substrate, primary screen, biochemical, fluorescence intensity, near-saturating mannose 6-phosphate | coupled PMI enzyme assay, resazurin fluorescence, 20 min; hits give high values; 1 = untreated enzyme, 0 = substrate-free blank | activation factor at 20 µM | 190,000 compounds, 0.34% hits | AID 1216, 2008;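 active means activation factor of 2 or more at 20 µM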
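Test system – human PMI in coupled enzyme assay · Timing – 20 min incubation at room temperature · Detection – Diaphorase-driven resazurin-to-resorufin fluorescence, excitation 544, emission 590 nm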
ROMK retest: ROMK channel modulator hit retest, confirmation, cell-based, thallium flux, duplicate, resupplied hits; shares compounds with ROMK mod; fluorescence ratio; hits give low values; normalized thallium flux (F/F0 slope) at 10 µM; 3,000 compounds, 54% hits; AID 1917, 2009;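 active means Flux at 10 µM at least 3 SD below or above vehicle control mean in one or both replicates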
A number is an active result.

For Nc1nonc1C(=O)NCCNCc1ccccc1OCc1ccc(F)cc1 the results were Diaphorase act inactive, PMI activator inactive, Diaphorase inh inactive, G6PDH CS inactive, PMI act hi M6P inactive and ROMK retest 0.062.
`CC(C)c1ccc2oc(-c3ccc(N)cc3)nc2c1` gave Diaphorase act inactive, PMI activator inactive, Diaphorase inh inactive, G6PDH CS inactive, PMI act hi M6P inactive and ROMK retest inactive.
O=C(NCCc1ccccc1)C(=O)NCC1CCNCC1 was read as ROMK mod inactive, Diaphorase act inactive, PMI activator inactive, Diaphorase inh inactive, G6PDH CS inactive and PMI act hi M6P inactive.
O=C(Nc1ccc(N2CCOCC2)cc1)c1ccccc1SCC(=O)N1CCCC1 was read as ROMK mod inactive, Diaphorase act inactive, PMI activator inactive, Diaphorase inh inactive, G6PDH CS inactive and PMI act hi M6P inactive.
`CCC1CCCCN1S(=O)(=O)c1ccc(S(=O)(=O)N(Cc2cccs2)C2CC2)cc1` (centres undefined) gave Diaphorase act inactive, PMI activator inactive, Diaphorase inh inactive, G6PDH CS inactive, PMI act hi M6P inactive and ROMK retest inconclusive.
CCN(CC)CCN(C(=O)c1ccc(C(C)=O)cc1)c1nc2ccc(Cl)cc2s1 was read as ROMK mod inactive, Diaphorase act inactive, PMI activator inactive, Diaphorase inh inactive, G6PDH CS inactive and PMI act hi M6P inactive.
For COc1ccc(C(=O)C2CCCN(C(=O)CCc3scnc3C)C2)c(C)c1 (centres undefined) the results were ROMK mod inactive, Diaphorase act inactive, PMI activator inactive, Diaphorase inh inactive, G6PDH CS inactive and PMI act hi M6P inactive.
NC(=O)NNc1cccc(Cl)n1 was read as ROMK mod inactive, Diaphorase act inactive, PMI activator inactive, Diaphorase inh inactive, G6PDH CS inactive and PMI act hi M6P inactive.
For O=c1c2ccccc2nnn1CSc1nnc(C2COc3ccccc3O2)n1-c1ccccc1 (centres undefined) the results were ROMK mod -2.9, Diaphorase act inactive, PMI activator inactive, Diaphorase inh inactive, G6PDH CS inactive, PMI act hi M6P inactive and ROMK retest 0.042.
Screening Cc1cc(=O)oc2cc(NC(=O)c3cc([N+](=O)[O-])ccc3N3CCOCC3)ccc12 returned ROMK mod inactive, Diaphorase act inactive, PMI activator inactive, Diaphorase inh inactive, G6PDH CS inactive and PMI act hi M6P inactive.
For O=C(COC(=O)c1ccc2c(c1)OCCO2)Nc1cccc(S(=O)(=O)N2CCOCC2)c1 the results were ROMK mod inactive, Diaphorase act inactive, PMI activator inactive, Diaphorase inh inactive, G6PDH CS inactive and PMI act hi M6P inactive.
`COC(=O)C1=C(C(=O)OC)[C@@H]2N(Cc3ccccc3)c3ccccc3[C@@]23C[C@@H](C(=O)OC)N(C(=O)CC(C)C)C3=N1` gave ROMK retest inconclusive.
Cc1sc2nc(C3CC3)nc(SCC(=O)N3CCCc4ccccc43)c2c1C was read as ROMK mod inactive, Diaphorase act inactive, PMI activator inactive, Diaphorase inh inactive, G6PDH CS inactive and PMI act hi M6P inactive.
Cc1nn(CCCC(=O)N2CCN(c3ccc(F)cc3)CC2)c(C)c1[N+](=O)[O-] was read as ROMK mod -6, Diaphorase act inactive, PMI activator inactive, Diaphorase inh inactive, G6PDH CS inactive, PMI act hi M6P inactive and ROMK retest 0.054.
CCNC(=O)c1c(O)c2ccccc2[nH]c1=O was read as ROMK mod 2.6, Diaphorase act inactive, PMI activator inactive, Diaphorase inh inactive, G6PDH CS inactive, PMI act hi M6P inactive and ROMK retest inactive.
Cc1cc(C)n(-c2cccc(Cl)c2C#N)n1 was read as ROMK mod inactive.
`NCCOc1ccc(C23CC4CC(CC(C4)C2)C3)cc1` gave ROMK mod -2.95, Diaphorase act inactive, PMI activator inactive, Diaphorase inh inactive, G6PDH CS inactive, PMI act hi M6P inactive and ROMK retest 0.063.
For CCOc1cc(NC(=S)Nc2ccc(Cl)cc2)c(OCC)cc1NC(C)=O the results were ROMK mod inactive, Diaphorase act inactive, PMI activator inactive, Diaphorase inh inactive, G6PDH CS inactive and PMI act hi M6P inactive.
O=C(c1ccccc1F)N1CCN(c2ccc([N+](=O)[O-])c3cccnc23)CC1 was read as ROMK mod inactive, Diaphorase act inactive, PMI activator inactive, Diaphorase inh inactive, G6PDH CS inactive and PMI act hi M6P inactive.
CN(C)S(=O)(=O)c1ccc(C(=O)Nc2nc(-c3ccccc3)c(C(=O)c3ccccc3)s2)cc1 was read as ROMK mod 1.2, Diaphorase act inactive, PMI activator inactive, Diaphorase inh inactive, G6PDH CS inactive, PMI act hi M6P inactive and ROMK retest inactive.
For CC1CCN(CCCCOc2cccc(Br)c2)CC1 the results were ROMK mod inactive, Diaphorase act inactive, PMI activator inactive, Diaphorase inh inactive, G6PDH CS inactive and PMI act hi M6P inactive.
Screening CC(=O)c1cccc(NC(=O)COC(=O)c2n[nH]c3ccccc23)c1 returned ROMK mod inactive, Diaphorase act inactive, PMI activator inactive, Diaphorase inh inactive, G6PDH CS inactive and PMI act hi M6P inactive.
Screening O=C(Oc1ccc(Nc2ncnc3ccccc23)cc1)c1cccnc1 returned ROMK mod -2.9, Diaphorase act inactive, PMI activator inactive, Diaphorase inh inactive, G6PDH CS inactive, PMI act hi M6P inactive and ROMK retest 0.065.
`CNc1oc(Cc2cccc3ccccc23)nc1C#N` gave ROMK mod inactive, Diaphorase act inactive, PMI activator inactive, Diaphorase inh inactive, G6PDH CS inactive and PMI act hi M6P inactive.
Screening O=C(Oc1ccc(Cl)c2cccnc12)c1cccc([N+](=O)[O-])c1 returned Diaphorase act inactive, PMI activator inactive, Diaphorase inh inactive, G6PDH CS inactive and PMI act hi M6P inactive.
For CCOc1ccc(-n2c(SCC(=O)Nc3cc(C)on3)nnc2-c2c[nH]c3ccccc23)cc1 the results were ROMK mod 4.3, Diaphorase act inactive, PMI activator inactive, Diaphorase inh inactive, G6PDH CS inactive, PMI act hi M6P inactive and ROMK retest inactive.
